Bioassay records deposited in PubChem BioAssay by several laboratories.
PKA-R1A act = activates the PKA-R1A holoenzyme complex; 340,000 tested, 0.083% active; P00514+P68181; PKA-R1A dissociation, Cy5-IP20 fluorescence polarization; scaled: DMSO 0%, 113 µM cGMP 100%; activation, % at 11.4 µM;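 active means percent activation above the mean of all tested compounds plus 3 SD, cut at about 19% in these data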;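 further: higher means more PKAc released from R1A so a rise in polarization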
PKA-R2B act = PKA-R2B complex activation | P22694+P31323 | 340,000 tested, 0.079% active | activation, % at 11.4 µM | AID 504700 | PKA-R2B holoenzyme dissociation, Cy5-IP20 fluorescence polarization; R2B truncated from residue 108, S112A mutant; 0% DMSO only, 100% 113 µM cGMP;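 active means activation above a cutoff set at the mean over all compounds plus 3 SD, cut at about 18% in these data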;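 further: higher means more holoenzyme dissociation and a rise in polarization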
Target sequence (P31323 whole entry, looked up, other chains not shown, the tested form may be a part): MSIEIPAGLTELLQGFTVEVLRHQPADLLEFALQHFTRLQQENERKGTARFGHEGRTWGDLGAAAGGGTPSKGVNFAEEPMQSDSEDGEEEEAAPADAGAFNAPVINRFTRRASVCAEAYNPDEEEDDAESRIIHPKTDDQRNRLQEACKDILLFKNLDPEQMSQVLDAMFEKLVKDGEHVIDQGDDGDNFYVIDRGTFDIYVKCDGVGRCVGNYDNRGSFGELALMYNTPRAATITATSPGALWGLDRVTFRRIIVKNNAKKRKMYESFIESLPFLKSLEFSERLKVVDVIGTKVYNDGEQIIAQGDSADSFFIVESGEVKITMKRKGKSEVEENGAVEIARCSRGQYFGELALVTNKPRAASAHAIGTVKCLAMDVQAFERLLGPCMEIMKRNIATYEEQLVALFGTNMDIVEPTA
Rin1-Abl PPI inh = human Rin1-Abl interaction inhibition; P00519+Q13671; TR-FRET Rin1/Abl binding, biochemical; inhibition, % at 7.35 µM; 360,000 tested, 0.4% active; AID 588664; in the data active means inhibition above about 5%, passing the limit was not always enough
H9c2 protect = modulators protecting cardiomyocytes from myocardial damage; H9c2 cardiomyocytes, H2O2 injury protection, ATPLite, 2 h; protection from H2O2 cell death, % at 20 µM; 360,000 tested, 0.63% active;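 active means compounds giving at least 50% protection of heart cells from peroxide-induced death in the single-dose screen, raw or plate-pattern-corrected value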;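 further: 0% = DMSO wells with peroxide and 100% = DMSO wells without peroxide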
TbMetRS inhib = blocks T. brucei methionyl-tRNA synthetase activity; purified T. brucei MetRS, ATP depletion, Kinase-Glo luminescence; inhibition, % at 11.9 µM; 360,000 tested, 0.4% active;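 active means inhibition above a per-plate cutoff of the control wells' mean inhibition plus 3 SD, cut at about 5.5% in these data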;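 further: 0% = DMSO wells median and 100% = median of wells with control inhibitor compound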
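Test system: purified T. brucei MetRS enzyme. Also added: ATP, methionine and E. coli bulk tRNA substrates. Compound: 11.9 µM single point. Schedule: 15 min enzyme-compound preincubation, 2 h reaction, 10 min detection, 25 °C. Signal: luciferase luminescence of residual ATP, Kinase-Glo. Evaluation: percent inhibition versus plate control medians. Controls: DMSO wells, low control.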
Active calls of the source: *; x = not tested or not shown. An excerpt weighted towards active compounds, which were near 1.5% of everything screened.

SMILES	PKA-R1A act	PKA-R2B act	Rin1-Abl PPI inh	H9c2 protect	TbMetRS inhib
COc1cccc2c1NC(C(=O)O)C1CC=CC21 (stereo unspecified)	2	-7	7.6*	4	0
COc1ccc(OC)c(/C=N/NC(=O)c2cc3c(OC)cc(OC)cc3[nH]2)c1	-9	-10	1	51*	0
COC(=O)c1ccc(NC(=O)CNc2ccccc2)cc1	2	-14	0	-1	1
COCCCNc1nc2ccccc2nc1NS(=O)(=O)c1ccc(OC)cc1	5	1	-5	4	0
COc1ccc(-c2nc(NC(=O)c3ccc(OCC(=O)N4CCOCC4)c(OC)c3)sc2C)cc1	1	-2	-4	62*	-1
CN(c1ccccc1)S(=O)(=O)c1cccc(NC(=O)C2CC(=O)N(Cc3ccccc3)C2)c1 (stereo unspecified)	-7	-12	2	3	0
O=C(O)c1nn2cc(CCO)cnc2c1Cl	-1	-5	-2	0	-1
O=C(O)Cn1c(O)c(C=Nc2ccccc2)sc1=S	9	-3	-3	15	0
CC1(C)S[C@@H]2[C@H](NC(=O)Cc3ccccc3)C(=O)N2[C@H]1C(=O)O	-5	1	-3	12	-1
CC(=O)c1cccc(Nc2nc3ccccc3n3cnnc23)c1	-3	-2	-1	67*	1
CCOC(=O)c1c(-c2ccc(C)o2)csc1NC(=O)COC(=O)c1ccc(NC(N)=O)cc1	-5	-6	1	61*	0
CC1Cc2ccccc2N1C(=O)CSc1nnc(N)s1 (stereo unspecified)	4	-5	-2	-1	0
C=CCc1cccc(/C=N/NC(=O)CNc2ccccc2OC)c1O	-3	-5	1	63*	0
O=C(CSc1nc2ccccc2c(=O)[nH]1)Nc1ccccc1O	-2	-2	2	23	0
COc1ccc(C(C(=O)NCc2ccccc2)N(Cc2ccco2)C(=O)c2snc(C(N)=O)c2N)cc1 (stereo unspecified)	-11	3	2	80*	0
Nc1nc(SCc2ccc(Cl)cc2Cl)nc2nc3c(cc12)CCCC3	-3	-5	-3	-28	1
COc1ccc(-c2cc3nc(-c4ccccc4)cc(N4CCN(C(=O)c5ccoc5)CC4)n3n2)cc1	4	-4	-1	54*	-2
O=C(NC1(O)C(=O)c2ccccc2C1=O)c1ccc(C(F)(F)F)cc1	x	x	18*	4	1
COc1ccc(C2CC(c3cccs3)n3nc(N)nc3N2)cc1 (stereo unspecified)	3	-6	-3	62*	0
CCCn1c(SCC(=O)Nc2ccc(S(=O)(=O)N(C)C)cc2)n[nH]c1=O	-8	-10	1	6	0
COc1cc(C(=O)NCC(=O)N/N=C/c2ccc(-c3cccc([N+](=O)[O-])c3)o2)cc(OC)c1OC	-1	0	1	66*	0
COc1ccc(OC)c(NC(=O)NNC(=O)c2cc3occc3[nH]2)c1	8	1	-2	-1	9.2*
COc1ccc(OC)c(/C=N/NC(=O)c2cc3c(OC)cccc3[nH]2)c1	-16	-7	4	29	-1
COc1ccccc1NC(=O)COc1ccc(/C=N/NC(=O)c2cccnc2)cc1	-15	-5	-3	51*	0
Cc1cccc(CSc2nnc([C@@H]3CCCN3)o2)c1	-5	4	-1	10	0
COc1ccc(CN2CCNC(=O)C2CC(=O)N(C)Cc2nc(C)cs2)c(OC)c1 (stereo unspecified)	-7	-14	0	2	-1
CCOC(=O)COc1cccc(C2NC(=O)c3ccccc3O2)c1 (stereo unspecified)	4	15	0	83*	0
O=C(CN1CCCc2ccccc21)N/N=C/c1ccc(O)cc1O	-1	-9	-4	52*	0
COCCN1CCN(c2c3c(nc4cc(-c5cccc(F)c5)nn24)CCC3)CC1	0	2	-3	86*	-1
